In PMC3457684 (Science translational medicine, 2012):
Values joined by “and” are separate entries in the source; they are usually repeats but may differ in a detail not shown here. Equal entries are not always repeated. Where two headings read alike, the source gives them in different places.

How the values were obtained:
[1] = Fexinidazole exposure in mice after acute oral dosing; format: in vivo, BALB/c mice; settings: single oral dose of fexinidazole 200 mg kg^−1, mouse blood
[2] = system: L. donovani (strain LdBOB) axenic amastigotes overexpressing L. major nitroreductase; assay: Drug susceptibility of axenic amastigotes overexpressing L. major nitroreductase; format: cell-based, Leishmania donovani; settings: for shift in sensitivity, nitroreductase overexpressing vs wildtype: axenic amastigotes; for EC50: read-out: EC50, axenic amastigotes overexpressing nitroreductase
[3] = system: L. donovani (strain LdBOB) promastigotes; assay: In vitro drug sensitivity assay, promastigotes; format: cell-based, Leishmania donovani; settings: for EC50: Leishmania donovani, 72 h, read-out: L. donovani EC50, Promastigote
In short: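 Clonal LdBOB promastigotes were grown at 26 °C in stage-specific medium. Triplicate cultures were seeded at 1 × 10⁵ parasites ml⁻¹ with test compound for 72 h, then given 50 μM resazurin, and fluorescence (ex 528, em 590 nm) was read after 4 h. For isobolograms, mid-log promastigotes received the two metabolites in fixed combinations relative to their respective EC50s. The EC50 of each combination was determined at 72 h (triplicate, mean ± SD) and plotted.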

[4] = system: L. donovani (strain LdBOB) axenic amastigotes; assay: Cytocidal effect on axenic amastigotes; format: cell-based, Leishmania donovani; settings: drug at 10 times its EC50 (sulfone 36 μM), wash-out and sub-culture without drug
In short: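 Early-log LdBOB axenic amastigotes (~1 × 10⁶ ml⁻¹), grown at 37 °C in 5% CO₂, were exposed to test compound at 36 μM. At intervals, cell density was counted, and samples were removed, washed and resuspended in fresh drug-free medium. Viability of washed parasites was followed for up to 72 h after drug removal to find the point of irreversible toxicity.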

[5] = system: L. donovani (strain LdBOB) axenic amastigotes; assay: In vitro drug sensitivity assay, axenic amastigotes; format: cell-based; settings: Leishmania donovani
In short: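 Clonal LdBOB axenic amastigotes were grown at 37 °C in 5% CO₂ in stage-specific medium and cycled between stages after at most 7 passages. Triplicate cultures were seeded at 1 × 10⁵ parasites ml⁻¹ with test compound for 72 h. Resazurin (50 μM) was added, and fluorescence (ex 528, em 590 nm) was read 4 h later. At least three experiments were run; results are weighted mean plus weighted standard deviation.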

[6] = Plasma protein binding by equilibrium dialysis; format: in vitro ADME; settings: mouse
[7] = system: intracellular L. donovani (LV9) amastigotes in peritoneal mouse macrophages; assay: In macrophage drug sensitivity assay; format: cell-based, Leishmania donovani; settings: strain LV9, peritoneal mouse macrophages, 72h
L. donovani strain LV9 = assay: In vivo drug sensitivity, mouse model of visceral leishmaniasis; design: species or system BALB/c mice; settings: oral, once daily for 5 days
L. donovani = settings: similar in vivo studies; cited from earlier work
[8] = 72 h, read-out: L. donovani EC50, Axenic amastigote
[9] = read-out: EC50, wildtype axenic amastigotes

SMILES	time blood concentration stays above EC99 [1]	shift in sensitivity, nitroreductase overexpressing vs wildtype [2]	EC50 [2]	EC50 [3]	exposure time after which no viable parasites could be recovered [4]	EC50 [5, 8]	EC50 [5, 9]	fraction unbound [6]	interaction in combination (isobologram) ([3]; fexinidazole sulfoxide plus sulfone, LdBOB promastigotes, 72h)	L. donovani EC50, Amastigote (in macrophages) [7]	tolerability in mice (L. donovani strain LV9; up to 200 mg kg^−1)	ED50 (L. donovani strain LV9; liver parasite burden day 14)	ED50 (L. donovani)	ED90 (L. donovani)
Cn1c([N+](=O)[O-])cnc1COc1ccc(S(C)(=O)=O)cc1 [Fexinidazole sulfone, fexinidazole sulfone]	more than 24 h	19 fold	0.23 ± 0.1 µM	4.8 ± 0.1 µM	30 h	1.6 ± 0.1 µM	4.4 ± 0.1 µM	0.73	–	–	–	–	–	–
Cn1c([N+](=O)[O-])cnc1COc1ccc([S+](C)[O-])cc1 (stereo not drawn) [Fexinidazole sulfoxide, fexinidazole sulfoxide]	8 h	–	–	3.1 ± 0.1 µM	30 h	4.5 ± 0.3 µM	–	0.86	additive	–	–	–	–	–
CSc1ccc(OCc2ncc([N+](=O)[O-])n2C)cc1 [Fexinidazole, fexinidazole]	–	19 fold	–	5.6 ± 0.2 µM	–	2.8 ± 0.1 µM	–	0.15	–	inactive	well tolerated	~12 mg/kg and 11.9 ± 2.3 mg/kg	–	–
CCCCCCCCCCCCCCCCOP(=O)([O-])OCC[N+](C)(C)C [Miltefosine, miltefosine]	–	no concomitant shift	4.9 ± 0.2 µM	6.1 ± 0.3 µM	–	4.4 ± 0.2 µM	–	0.002	–	–	–	–	4 mg/kg	27 mg/kg
O.O.O.O.O.O.O.O.O.O=C([O-])[C@@H]1[O][Sb](=[O])([O][Sb]2(=[O])[O][C@H]([C@H](O)CO)[C@H](O)[C@H](C(=O)[O-])[O]2)[O][C@H]([C@H](O)CO)[C@@H]1O.[Na+].[Na+].[Na+] (stereo partly drawn) [Pentostam]	–	–	–	–	–	–	–	–	–	–	–	–	20 mg/kg	57 mg/kg
CC1CS(=O)(=O)CCN1/N=C/c1ccc([N+](=O)[O-])o1 (stereo not drawn) [nifurtimox]	–	27 fold	0.2 ± 0.1 µM	–	–	–	5.6 ± 0.2 µM	–	–	–	–	–	–	–
